From ChEMBL document CHEMBL1128590, “erbB-2 oncogene inhibition by geldanamycin derivatives: synthesis, mechanism of action, and structure-activity relationships” (J Med Chem, 1995)

Key:
SK-BR-3 = test: In vitro inhibition of p185 erbB-2 oncoprotein in human breast cancer SK-BR-3 cells; assay type: functional, cell-based
How it was run: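 Cellular assay with read-out as depletion of p185 erbB-2 protein after drug treatment of the cells. This depletion tracks inhibition of p185 autophosphorylation.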

Mus musculus [1] = test: In vivo inhibition of p185 phosphotyrosine in nu/nu nude mice bearing Fisher rat embryo cells transfected with human erbB-2 at 200 mg/kg; assay type: functional
How it was run: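 Nude CD-1 (nu/nu) mice bearing subcutaneous FRE/erbB-2 tumours were dosed ip at 200 mg/kg at days 12-14 (~1 cm tumours). Tumours were removed 3 h later and extracted for p185 phosphotyrosine. The value is percent inhibition.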

Mus musculus [2] = test: In vivo inhibition of p185 phosphotyrosine in nu/nu nude mice bearing Fisher rat embryo cells transfected with human erbB-2 at 400 mg/kg; assay type: functional
How it was run: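 FRE/erbB-2 cells were implanted subcutaneously in CD-1 (nu/nu) mice. At days 12-14 (~1 cm) the mice received 400 mg/kg ip. After 3 h, tumours were excised and extracted to isolate p185 phosphotyrosine. The value is percent inhibition.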

| IC50 (SK-BR-3) | Structure (SMILES) | inhibition in vivo at 200 mg/kg (Mus musculus [1]) | inhibition in vivo at 400 mg/kg (Mus musculus [2]) |
| --- | --- | --- | --- |
| 140 nM | CO[C@H]1/C=C\C=C(/C)C(=O)NC2=CC(=O)C(N)=C(C[C@@H](C)C[C@H](OC)[C@@H](F)[C@@H](C)/C=C(\C)[C@@H]1OC(N)=O)C2=O | 46% | – |
| 70 nM | CO[C@H]1/C=C\C=C(/C)C(=O)NC2=CC(=O)C(N3CCC3)=C(C[C@@H](C)C[C@H](OC)[C@H](OC(C)=O)[C@@H](C)/C=C(\C)[C@@H]1OC(N)=O)C2=O | 78% | – |
| – | CO[C@H]1C[C@H](C)CC2=C(N3CCC3)C(=O)C=C(NC(=O)/C(C)=C/CC[C@H](OC)[C@@H](OC(N)=O)/C(C)=C/[C@H](C)[C@H]1O)C2=O | – | 44% |
| – | CO[C@H]1/C=C\C=C(/C)C(=O)NC2=CC(=O)C(N)=C(C[C@@H](C)C[C@H](OC)[C@H](O)[C@@H](C)/C=C(\C)[C@@H]1OC(N)=O)C2=O | – | 59% |
